# Measurements reported in ChEMBL document CHEMBL1122612, “7-(Ethoxycarbonyl)-6,8-dimethyl-2-phenyl-1(2H)-phthalazinone derivatives: synthesis and inhibitory effects on platelet aggregation” (J Med Chem, 1984).
# Species on record: Oryctolagus cuniculus
# Assay: Inhibition of arachidonic acid induced platelet aggregation in rabbit platelet rich plasma
# Assay type: functional
# Details: read-out: ED50 (the source's name)
# Summary of the method: (§1)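 Rabbit blood drawn from the carotid artery (pentobarbital anaesthesia, 35 mg/kg iv) into 3.8% sodium citrate (1/10 volume). PRP obtained by spinning at 150g for 15 min; 3.5-4.5 × 10^5 platelets/μL. Compound in Me2SO (≤0.5% final) preincubated 3 min at 37 °C with 1200 rpm stirring. Aggregation then started with 137 μM AA (final) and read turbidimetrically. Inhibition = maximum deflection relative to vehicle; ED50 range from three experiments.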
row,EC50,Compound
1,≥ 50 µM,CCOC(=O)c1c(C)cc2cnn(-c3cccc(OC)c3)c(=O)c2c1C
2,≥ 50 µM,CCOC(=O)c1c(C)cc2cnn(-c3ccc(C)c(Cl)c3)c(=O)c2c1C
3,≥ 100 µM,COc1ccc(-n2ncc3cc(OC)c(OC)cc3c2=O)cc1
4,≥ 100 µM,COc1cc2cnn(-c3ccccc3)c(=O)c2cc1OC
5,≥ 50 µM,CCOC(=O)c1c(C)cc2cnn(-c3ccc(C(=O)O)cc3)c(=O)c2c1C
6,≥ 50 µM,CCOC(=O)c1c(C)cc2cnn(-c3ccc(NC(C)=O)cc3)c(=O)c2c1C
7,≥ 50 µM,CCOC(=O)c1ccc(-n2ncc3cc(C)c(C(=O)OCC)c(C)c3c2=O)cc1
8,≥ 100 µM,COc1cc2cnn(-c3ccccc3Cl)c(=O)c2cc1OC
9,≥ 100 µM,COc1ccc(-n2ncc3cc(OC)c(OC)cc3c2=O)cc1OC
10,≥ 50 µM,CCOC(=O)c1c(C)cc2cnn(-c3ccc(OC)c(OC)c3)c(=O)c2c1C
11,≥ 50 µM,CCOC(=O)c1c(C)cc2cnn(-c3ccc(F)cc3)c(=O)c2c1C
12,≥ 50 µM,CCOC(=O)c1c(C)cc2cnn(-c3ccc([N+](=O)[O-])cc3)c(=O)c2c1C
13,≥ 50 µM,CCOC(=O)c1c(C)cc2cnn(-c3ccc(S(C)(=O)=O)cc3)c(=O)c2c1C

# System: not listed separately
# Assay: Inhibition of human platelet cAMP Phosphodiesterase
# Assay type: functional
# Details: not given
# Summary of the method: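 Low-Km cAMP phosphodiesterase from human platelets, prepared and assayed per an earlier method. Result expressed as IC50, the μM concentration inhibiting enzyme activity by 50%.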
row,IC50,Compound
1,34 µM,CCOC(=O)c1c(C)cc2cnn(-c3ccccc3Cl)c(=O)c2c1C
2,10 µM,CCOC(=O)c1c(C)cc2cnn(-c3ccccc3)c(=O)c2c1C

row,Compound,IC50
1,COc1ccc(Cc2nccc3cc(OC)c(OC)cc23)cc1OC [PAPAVERINE],0.55 µM

# Species on record: Oryctolagus cuniculus
# Assay: Inhibition of arachidonic acid induced platelet aggregation in rabbit platelet rich plasma, range 5-10
# Assay type: functional
# Details: read-out: ED50 (the source's name)
# Summary of the method: as §1
row,EC50,Compound
1,5 µM,CCOC(=O)c1c(C)cc2cnn(-c3ccccc3C)c(=O)c2c1C
2,5 µM,CCOC(=O)c1c(C)cc2cnn(-c3ccc(OC)cc3)c(=O)c2c1C

# Species on record: Oryctolagus cuniculus
# Assay: Inhibition of arachidonic acid induced platelet aggregation in rabbit platelet rich plasma, range 25-50
# Assay type: functional
# Details: read-out: ED50 (the source's name)
# Summary of the method: as §1
row,EC50,Compound
1,25 µM,CCOC(=O)c1c(C)cc2cnn(-c3ccc(C)cc3)c(=O)c2c1C
2,25 µM,CCOC(=O)c1c(C)cc2cnn(-c3ccc(O)cc3)c(=O)c2c1C

# Species on record: Oryctolagus cuniculus
# Assay: Inhibition of arachidonic acid induced platelet aggregation in rabbit platelet rich plasma, range 2-5
# Assay type: functional
# Details: read-out: ED50 (the source's name)
# Summary of the method: as §1
row,EC50,Compound
1,2 µM,CCOC(=O)c1c(C)cc2cnn(-c3ccccc3F)c(=O)c2c1C
2,2 µM,CCOC(=O)c1c(C)cc2cnn(-c3ccccc3Cl)c(=O)c2c1C
3,2 µM,CCOC(=O)c1c(C)cc2cnn(-c3ccccc3)c(=O)c2c1C
4,2 µM,CCOC(=O)c1c(C)cc2cnn(-c3ccc(N)cc3)c(=O)c2c1C

# Species on record: Oryctolagus cuniculus
# Assay: Inhibition of arachidonic acid induced platelet aggregation in rabbit platelet rich plasma, range 50-100
# Assay type: functional
# Details: read-out: ED50 (the source's name)
# Summary of the method: as §1
row,EC50,Compound
1,50 µM,CCOC(=O)c1c(C)cc2cnn(-c3cccc(C)c3)c(=O)c2c1C
